The term EC50 denotes the concentration at which the effect is half-maximal.

The source made the active and inactive calls.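 How the source made its calls: active means compounds whose fitted half-maximal concentration for reducing fibroblast viability is 100 µM or lower; inactive means the rest.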

The test system of this experiment is LL 47 lung fibroblast viability, ATP luminescence. Put plainly: LL 47 lung fibroblast growth inhibition, concentration-response, selectivity test for endothelial growth inhibitor program, cellular, luminescent ATP readout (AID 821). The method, boiled down:
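Material – LL 47 human lung fibroblasts · Input – 1,150 cells/well · Doses – compound concentration series from 0.039 to 20 µM, 0.2% DMSO · Timing – 72 h exposure, 37 °C · Detection – CellTiter-Glo luminescence · Read-out basis – percent viability relative to untreated wells, EC50 via 4-parameter fit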

As to `COc1ccc(CN=C(C)c2c(C(F)(F)F)[nH]n(-c3nc4ccccc4s3)c2=O)cc1`, the EC50 is 18 µM. Under `Cc1ccc(-c2csc3ncnc(Sc4nnc(CN5CCCCCC5=O)o4)c23)cc1` stands 5.46 µM. Under `N=c1c2c(-c3ccccc3)c(-c3ccccc3)n(Cc3ccco3)c2ncn1Cc1ccco1` stands 7.06 µM; under `Cc1ccsc1/C=C/c1ccc2cccc(O)c2n1`, 10.9 µM. Next, `O=c1[nH]c2ccccc2n1C1CCN(CCCC(c2ccc(F)cc2)c2ccc(F)cc2)CC1`: 13.6 µM; `COc1cccc(C(=O)Oc2c(CN3CCOCC3)cc(Cl)c3cccnc23)c1`: 5.95 µM; `CCc1ccc(-c2nc(CN3CCC(C(=O)N4CCN(c5ccccc5)CC4)CC3)c(C)o2)cc1`: 18.7 µM. `COC(=O)NC(=C(Cl)Cl)S(=O)(=O)c1ccccc1`: the EC50 was 12.2 µM. Next, `COc1ccc(CC(=O)Nc2ccc(-c3nnc(-c4ccc(C)cc4)o3)cc2)cc1`: 12.8 µM; `COc1ccc(-c2cc(C#N)nc(N3CCNCC3)n2)cc1`: 11.8 µM. Consider `CCCCN(C)S(=O)(=O)c1ccc(C(=O)Nc2nnc(-c3cccs3)o2)cc1`, for which the EC50 is 11.5 µM. Consider `Oc1ccccc1/C=N/Nc1nccnc1Cl`, for which the EC50 is 2.08 µM.

As to `Cc1ccc2oc3c(c(=O)c2c1)C(c1cccc(Br)c1)N(Cc1ccco1)C3=O` (configuration not stated), the half-maximal effective concentration (EC50) was 18.3 µM. As for `CC1CC(C)CN(S(=O)(=O)c2ccc(C(=O)Nc3nnc(-c4cccs4)o3)cc2)C1` (configuration not stated), the EC50 was 8.61 µM. Take `O=C(C#Cc1cccc([N+](=O)[O-])c1)c1ccccc1`: the EC50 is 18.5 µM. With `CCOC(=O)C(C(C)=O)c1c(Br)c(O)c(O)c2c(C(=O)c3ccc(C)cc3)coc12` (configuration not stated), the EC50 was 8.67 µM. Next, `CC1(C)Cc2ccccc2C(NNC(=O)c2ccccn2)=N1`: 11.5 µM.

As to `CCCCCCc1cc2cc(-c3nnc(-c4ccccc4)o3)c(=O)oc2cc1O`, the EC50 was 20.3 µM. `O=C(Nc1ccc(-c2nc3c(ccc4ccccc43)o2)cc1)c1ccco1`: the EC50 was 10.9 µM. Next, `O=C(Nc1nnc(-c2ccccc2SCc2ccccc2F)s1)Nc1ccccc1F`: 16.2 µM. For the compound `CCOC(=O)c1ccccc1Nc1cn(C(C)=O)c2ccccc12`, the 50% effective concentration (EC50) was 14.5 µM. Next, `CCn1c(=O)cc(C(=O)OC)sc1=Nc1ccc(F)c(F)c1`: 17.4 µM; `CC1(C)CC(=O)C2=C(C1)Oc1nc3ccccc3cc1C2C(C#N)C#N` (configuration not stated): 14.5 µM; `COc1ccc(C(=O)Oc2c(CN3CCOCC3)cc(Cl)c3cccnc23)cc1`: 6.15 µM. Under `COC(=O)c1ccc2c(=O)n(Cc3ccco3)c(SCC(=O)Nc3ccc(C)c(Cl)c3)nc2c1` stands 4.07 µM; under `COc1ccc(C(=O)Nc2ccccc2C(=O)N(Cc2ccco2)C(C(N)=O)C(C)C)cc1` (configuration not stated), 17.4 µM; under `CC1CC(C)CN(S(=O)(=O)c2ccc(C(=O)NCCCn3ccnc3)cc2)C1` (configuration not stated), 1.77 µM. Under `Cc1ccccc1CS(=O)(=O)c1nnc([C@H](CC(C)C)NC(=O)OC(C)(C)C)o1` stands 14.9 µM; under `Cc1cc(NC(=O)c2cc(-c3ccncc3)nc3c(C)cccc23)no1`, 9.48 µM. Consider `COc1ccc(CC(=O)Nc2ccc(-c3nc4cc(C)ccc4o3)c(O)c2)cc1OC`, for which the EC50 is 18.6 µM.

As to `CC(Nc1nc(N2CCCC2)nc2ccccc12)c1ccccc1` (configuration not stated), the EC50 is 11.7 µM. With `O=c1[nH]c2cc3c(cc2cc1C(c1nnnn1C1CCCCC1)N1CCSCC1)OCCO3` (configuration not stated), the EC50 is 19.7 µM.

As to `Cc1cc2c(N=O)c(NO)ccc2[nH]1`, the EC50 is 2.93 µM. Next, `N#CC(c1ccccc1)c1ccc2c(C(F)(F)F)cc(C(F)(F)F)nc2n1` (configuration not stated): 18 µM; `CC(C)COC(=O)c1ccc2c(c1O)C(=O)c1ccccc1C2=O`: 17.9 µM; `O=C1CSC(=S)N1Cc1cccnc1`: 9.72 µM.

With `Cn1c(=O)n(C)c2cc(NC(=O)CCl)ccc21`, the EC50 was 10 µM. Under `Cn1c(=NC(=O)CCl)sc2ccccc21` stands under 0.039 µM; under `COc1ccc(C(=O)C(CN2CCOCC2)c2ccccc2)cc1` (configuration not stated), 4.7 µM.

As to `N#Cc1cc2sc3nnc(-c4ccncc4)n3c2cc1C#N`, the EC50 was 15.6 µM. Under `CCC(=O)OCCNc1cc(Sc2nc3ccccc3s2)c2nonc2c1[N+](=O)[O-]` stands 6.76 µM; under `COc1ccc(-c2nnc(Nc3nc4c(OC)cccc4s3)o2)cc1`, > 10 µM (inactive); under `O=C(NNC(=O)c1ccc([N+](=O)[O-])o1)c1ccccc1`, 11.7 µM. Next, `COc1ccc2oc(=O)c(-c3nnc(NCc4ccco4)s3)cc2c1`: 8 µM; `CCOC(=O)C1=C(N)n2c(s/c(=C/c3ccco3)c2=O)=C(C(=O)OC)C1c1ccco1` (configuration not stated): 9.27 µM; `Cc1cccc(NC(=O)Nc2cccc(Oc3c(F)c(F)c(F)c(F)c3F)c2)c1`: 17.5 µM.

For the compound `Cc1nc(NC(=O)CSc2nc3cccnc3n2C2CCCCC2)sc1C`, the EC50 was 8.49 µM.

Consider `COc1ccc(OC)c(CCNC(=O)Cn2sc3nc(C)cc(C)c3c2=O)c1`, for which the EC50 is 11.7 µM. Consider `c1ccc(-c2noc(-c3ccc4c(c3)OCO4)n2)nc1`, for which the EC50 is 10.5 µM. `O=C(/C=C/c1ccc(Cl)cc1)c1cccnc1`: the EC50 was 19.7 µM. In the case of `Cn1cc(/C=N/n2cnc3scc(-c4ccccc4)c3c2=O)c2ccccc21`, the EC50 is 12.9 µM. Consider `N#CCC(=O)Nc1ncn(Cc2ccccc2Cl)n1`, for which the EC50 is 19.7 µM. Next, `Cc1cc(C)c2oc(-c3ccc(Cl)c(NC(=O)c4ccc(C#N)cc4F)c3)nc2c1`: 6.89 µM; `Cc1nc(S(=O)(=O)N(C)c2ccccc2)c(C#N)c(C)c1Cl`: 18.7 µM. Under `O=C(CN1CCCC1)Nc1ccc(-c2nc3cc(NC(=O)CN4CCCC4)ccc3o2)cc1` stands 7.33 µM; under `COc1ccc(C2=Nn3c(nnc3C3CCCCC3)SC2)cc1OC`, 14.1 µM. Regarding `Cc1ccc(C2Oc3ccccc3C3=C2C(c2cccs2)n2ncnc2N3)cc1` (configuration not stated), the EC50 is 19.1 µM. Under `O=C1CC(Sc2nnc(-c3ccccc3O)o2)C(=O)N1c1ccccc1` (configuration not stated) stands 20.8 µM.

For `COc1cc(/C=C(/C(=O)c2cccs2)c2nc3ccccc3[nH]2)cc(OC)c1O`, the EC50 is 8.69 µM.

For the compound `N#Cc1c(NCCN)nc(-c2ccco2)c2c1CCCC2`, the EC50 is 11.7 µM. Take `CN(CCO)c1cc(Sc2nc3ccccc3s2)c2nonc2c1[N+](=O)[O-]`: the EC50 is 18.6 µM. Next, `O=C1CC(c2ccco2)Cc2nc(Nc3nc(-c4ccccc4)c4ccccc4n3)ncc21` (configuration not stated): 14 µM; `CCN(CC)CCn1c(=N)n(CCOc2ccccc2)c2ccccc21`: 10.7 µM. Next, `CSc1nncc(=O)[nH]1`: 13.1 µM; `O=C(Oc1ccccc1-c1nnco1)c1ccc(Cl)cc1`: 5.03 µM. Next, `CCOc1cc(N2CCOCC2)c(OCC)cc1NC(=O)COc1cccc2cccnc12`: 6.41 µM. Take `Cc1ccc(C(=O)c2c(C)oc3c2C(=O)C(=O)c2ccccc2-3)cc1`: the EC50 is 3.46 µM.

Take `COc1ccc(NC(=O)/C(Cl)=C(/Cl)S(=O)(=O)Cc2ccccc2)cn1`: the EC50 was 6.19 µM. As to `C#CCn1c(=NC(=O)c2ccc(Br)s2)sc2cccc(OC)c21`, the EC50 is 20.1 µM. For the compound `CCCCn1c(=O)c(C(=O)Nc2cnccn2)c(O)c2ccccc21`, the EC50 is 16.1 µM. Under `COCCCn1[nH]c2c3c(ccc2c1=O)C(=O)c1ccccc1C3=O` stands 17 µM. On to `CCCc1[nH]nc2c1C(c1ccc(Br)s1)C(C#N)=C(N)O2` (configuration not stated), for which the EC50 is 9.62 µM. For the compound `Cc1cc(C)n(-c2nc3ccccc3c(=O)n2OCC(=O)OCc2ccccc2)n1`, the EC50 is 4 µM. Next, `Cc1ccc2[nH]c3c(c2c1)CCCC3=O`: > 10 µM (inactive); `Cc1ccc(S(=O)(=O)N2CCCN(S(=O)(=O)c3ccc(C(F)(F)F)cc3)CC2)cc1`: 16.1 µM. As to `O=S(=O)(CCN(CCS(=O)(=O)C(F)(F)F)CC1CCCO1)C(F)(F)F` (configuration not stated), the EC50 was 5.88 µM.

Regarding `O=c1cc(-c2ccccc2)[nH]n1-c1nc2ccccc2[nH]1`, the EC50 is 5.6 µM.

Take `C=CCOC(=O)C1=C(C)NC(SCC(=O)Nc2ccc(C)c(Cl)c2)=C(C#N)C1c1ccco1` (configuration not stated): the EC50 is 7.76 µM.

`Oc1c(I)cc(Cl)c2cccnc12`: the EC50 is 11.4 µM.

On to `COc1cccc(C(=O)c2sc(NC(C)C)nc2N)c1`, for which the EC50 was 16.1 µM.

`COc1ccc(C2Oc3ccccc3C3=C2C(c2cccs2)n2ncnc2N3)cc1` (configuration not stated): the 50% effective concentration (EC50) was 19.2 µM. Under `Cc1ccc(-n2c(SCC(=O)Nc3ccc4c(c3)OCO4)nnc2-c2cccs2)cc1` stands 17.5 µM.

Regarding `Cc1oc(-c2ccc(Cl)cc2)nc1CN1CCC(C(=O)N2CCN(Cc3ccccc3)CC2)CC1`, the EC50 is 17.5 µM. Next, `CCN1CCN(c2cc(C)c3cc(NC(=O)c4ccc(OC)c(OC)c4)ccc3n2)CC1`: 15.2 µM; `CCOC(=O)c1cnc(-n2nc(C)cc2C)nc1NC1CCCCC1`: 14.2 µM. Under `CCCCCCOC(=O)C(C#N)c1nc2ccccc2nc1N1CCN(CC)CC1` (configuration not stated) stands 17.6 µM. `O=C(Oc1cccc2cccnc12)c1ccc2c(c1)OCCO2`: the EC50 was 6.78 µM. Under `CC(C)(C)c1nn(-c2ccccc2)c2[nH]c(=O)c(CNCc3ccc4c(c3)OCO4)cc12` stands 20.6 µM; under `Oc1ccc(Cl)cc1-c1cc(-c2ccco2)[nH]n1`, > 10 µM (inactive).

As to `Cc1ccc(C)n1NC(=O)c1ccccc1O`, the EC50 is 10.3 µM. Under `O=C1C=C(c2ccc(Cl)cc2)C(=O)N1Nc1ccccc1` stands 14.9 µM. `Cc1cc(C)c2ccc(N)nc2c1O`: the EC50 is 2.82 µM.

For the compound `O=C(Oc1c(CN2CCOCC2)cc(Cl)c2cccnc12)c1ccc(F)cc1`, the EC50 was 5.32 µM.

Turning to `CCN(CC)c1ccc2c(c1)oc(=O)c1c(Cl)cc(=O)oc12`, the EC50 was 7.29 µM. Next, `Cc1ccccc1CS(=O)(=O)c1nnc([C@H](Cc2ccccc2)NC(=O)OC(C)(C)C)o1`: 13.1 µM; `CCCCS(=O)(=O)/C=C\C=C/S(=O)(=O)CCCC`: 0.936 µM; `COc1ccc(N2C(=O)CC(Sc3nnc(-c4ccccc4)o3)C2=O)cc1` (configuration not stated): 13.2 µM.

Source of the values: PubChem BioAssay AID821 (SRMLSC, 2007).
